From ChEMBL document CHEMBL1143154, “Discovery of potent LPA2 (EDG4) antagonists as potential anticancer agents” (Bioorg Med Chem Lett, 2008)

Experiments:
[1] = biological target: T1, Lysophosphatidic acid receptor 2 (Homo sapiens, UniProt Q9HBW0); test: Antagonist activity at LPA2 expressed in RH7777 cells with Gi4-protein and aequorin by calcium mobilization assay; type: functional, cell-based
Procedure, shortened: (§1)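 Rat hepatoma RH7777 cells transiently transfected with aequorin, chimeric Gi4-protein and the LPA receptor subtype (LPA1, LPA2 or LPA3). Inhibition of LPA-induced receptor activation read as Ca2+ flux by flash luminescence in 384-well format; IC50 in μM, n = 2.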

[2] = biological target: Lysophosphatidic acid receptor 1 (Homo sapiens, UniProt Q92633); test: Antagonist activity at LPA1 expressed in RH7777 cells with Gi4-protein and aequorin by calcium mobilization assay; type: functional, cell-based; procedure, shortened: as §1
[3] = biological target: T2, Lysophosphatidic acid receptor 3 (Homo sapiens, UniProt Q9UBY5); test: Antagonist activity at LPA3 expressed in RH7777 cells with Gi4-protein and aequorin by calcium mobilization assay; type: functional, cell-based; procedure, shortened: as §1
T2 sequence (Q9UBY5 whole entry): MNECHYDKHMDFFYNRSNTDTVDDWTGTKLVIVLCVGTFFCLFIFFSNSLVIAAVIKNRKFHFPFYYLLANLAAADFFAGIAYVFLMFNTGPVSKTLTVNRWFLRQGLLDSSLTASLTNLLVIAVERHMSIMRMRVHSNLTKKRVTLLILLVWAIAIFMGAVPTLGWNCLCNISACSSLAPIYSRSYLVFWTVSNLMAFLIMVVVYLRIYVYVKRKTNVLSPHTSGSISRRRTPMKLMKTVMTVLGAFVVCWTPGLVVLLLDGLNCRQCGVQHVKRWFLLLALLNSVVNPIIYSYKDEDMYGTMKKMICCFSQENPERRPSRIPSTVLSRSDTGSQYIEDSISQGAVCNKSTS

[4] = biological target: T1, Lysophosphatidic acid receptor 2; test: Antagonist activity at LPA2 assessed as inhibition of LPA-induced Ca2+ flux; type: functional; procedure, shortened: as §1
[5] = biological target: T1, Lysophosphatidic acid receptor 2; test: Inhibition of LPA2-mediated Erk activation in human HCT116 assessed as inhibition of LPA-induced erk phosphorylation
Procedure, shortened: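 HCT-116 cells at 90% confluence serum-starved 2 h, preincubated with compound at various concentrations 1 h at 37 °C, then stimulated with LPA 3 μM (HGF 30 ng/ml as counter-stimulus) for 12 min at 37 °C. Cells fixed, permeabilized, blocked 2 h; in-cell Western detection of p-Erk and total Erk simultaneously, p-Erk normalized to total Erk per well.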

HCT-116 = test: Inhibition of LPA-induced proliferation of human HCT116 cells after 24 hrs; type: functional, cell-based
Procedure, shortened: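 HCT-116 cells at 5000 cells/well in serum-free DMEM with 0.11% BSA. Test compound added at various concentrations, then LPA at a final 3 μM (HGF at a final 30 ng/ml as comparison stimulus). After 24 h incubation, viable cells measured by CellTiter-Glo luminescence.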

Chain of Lysophosphatidic acid receptor 1 (Q92633 whole entry): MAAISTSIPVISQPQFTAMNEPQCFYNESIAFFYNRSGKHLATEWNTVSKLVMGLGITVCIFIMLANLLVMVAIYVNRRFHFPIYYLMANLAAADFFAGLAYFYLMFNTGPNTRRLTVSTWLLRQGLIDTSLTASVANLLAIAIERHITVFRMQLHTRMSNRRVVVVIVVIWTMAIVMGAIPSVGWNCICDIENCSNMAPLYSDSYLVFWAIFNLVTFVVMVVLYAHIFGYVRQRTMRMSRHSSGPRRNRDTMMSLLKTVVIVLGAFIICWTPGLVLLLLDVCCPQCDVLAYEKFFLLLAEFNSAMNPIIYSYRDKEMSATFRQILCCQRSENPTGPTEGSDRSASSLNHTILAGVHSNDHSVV
T1 sequence (Q9HBW0 whole entry): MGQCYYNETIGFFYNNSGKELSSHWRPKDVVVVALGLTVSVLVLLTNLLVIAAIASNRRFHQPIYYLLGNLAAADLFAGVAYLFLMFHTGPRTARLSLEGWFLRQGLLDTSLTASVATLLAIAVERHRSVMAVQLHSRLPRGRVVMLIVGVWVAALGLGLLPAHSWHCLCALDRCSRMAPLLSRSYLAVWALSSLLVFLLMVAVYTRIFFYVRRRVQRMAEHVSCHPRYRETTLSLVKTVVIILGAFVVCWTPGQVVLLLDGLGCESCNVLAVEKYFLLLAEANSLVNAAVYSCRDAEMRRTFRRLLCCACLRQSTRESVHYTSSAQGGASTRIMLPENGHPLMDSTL

| IC50 [1] [nM] | Compound | other results |
| --- | --- | --- |
| 730 | Cc1ccccc1N1CCN(C[C@H](C)Nc2nc(C(F)(F)F)nc3ccccc23)CC1 | – |
| 6610 | CCCCS(=O)(=O)N1CCN(C[C@H](C)Nc2ncnc3c(C)csc23)CC1 | – |
| 310 | Cc1cccc(S(=O)(=O)N2CCN(C[C@H](C)Nc3ncnc4c(C)csc34)CC2)c1 | – |
| 170 | Cc1ccc(S(=O)(=O)N2CCN(C[C@H](C)Nc3ncnc4c(C)csc34)CC2)cc1 | – |
| 35 | Cc1csc2c(N[C@@H](C)CN3CCN(S(=O)(=O)c4cccc(Cl)c4)CC3)ncnc12 | – |
| 3200 | COc1ccccc1N1CCN(C[C@H](C)Nc2nc(C3CC3)nc3ccccc23)CC1 | – |
| 1860 | Cc1csc2c(N[C@@H](C)CN3CCN(S(=O)(=O)Cc4ccccc4)CC3)ncnc12 | – |
| 730 | Cc1ccccc1S(=O)(=O)N1CCN(C[C@H](C)Nc2ncnc3c(C)csc23)CC1 | – |
| 260 | Cc1ccccc1N1CCN(C[C@H](C)Nc2ncnc3c(C)csc23)CC1 | IC50 [2]: > 50 µM; IC50 [3]: > 50 µM |

More lines, now with the values behind:

| Compound | IC50 [1] [nM] | other results |
| --- | --- | --- |
| COc1cc(OC)cc(C(=O)N(CCCc2ccccc2)Cc2ccc(Oc3ccccc3C(=O)O)cc2)c1 | > 50000 | IC50 [2]: > 50 µM; IC50 [3]: 0.04 µM |
| COc1ccccc1N1CCN(C[C@@H](C)Nc2nc(C(F)(F)F)nc3ccccc23)CC1 | > 30000 | – |
| Cc1noc(-c2ccccc2)c1NC(=O)OC(C)c1ccccc1 (stereo not drawn) | > 50000 | IC50 [2]: 0.05 µM; IC50 [3]: 12 µM |
| COc1ccccc1N1CCN(C[C@H](C)Nc2nc(C(F)(F)F)nc3ccccc23)CC1 | 1300 | – |
| COc1ccccc1N1CCN(CCNc2nc(C(F)(F)F)nc3ccccc23)CC1 | > 30000 | – |
| CC(CN1CCN(c2ccc(F)cc2)CC1)Nc1nc(C2CC2)nc2ccccc12 (stereo not drawn) | – | IC50 [4]: 1700 nM |
| COc1ccccc1N1CCN(CC(C)(C)Nc2nc(C(F)(F)F)nc3ccccc23)CC1 | > 30000 | – |
| CC[C@@H](CN1CCN(c2ccccc2OC)CC1)Nc1nc(C(F)(F)F)nc2ccccc12 | > 30000 | – |
| Cc1csc2c(N[C@@H](C)CN3CCN(S(=O)(=O)c4ccc(Cl)c(Cl)c4)CC3)ncnc12 | 17 | IC50 [2]: > 50 µM; Activity [5]: Dose-dependent effect; Activity (HCT-116): Dose-dependent effect; IC50 [3]: > 50 µM |
